# Results from different studies.
# Compare with care: the assays were run in different laboratories.
# Target: Serine/threonine-protein kinase Nek6 (NEK6, Homo sapiens, UniProt Q9HC98)
# Effect on: enzyme activity
# Action: inhibitor
Compound,test,conditions,remaining activity [%]
Nc1nc(NC2CCCCC2)sc1C(=O)c1ccccc1,,10 µM,113
COc1cc(Nc2cnc(C#N)c(O[C@H](C)CN(C)C)n2)ncc1-c1cnn(C)c1,radiometric,10 µM,96
Cc1ccc(Nc2nccc(N(C)c3ccc4c(C)n(C)nc4c3)n2)cc1S(N)(=O)=O,,0.5 µM,96.1
CCN(CC)CCNC(=O)c1c(C)[nH]c(/C=C2\C(=O)Nc3ccc(F)cc32)c1C,,1 µM,103
COc1cc(Cl)c(C(=O)N[C@@H](CN[C@H]2CC[C@@H](N)CC2)Cc2ccc(C#N)cc2)cc1-c1ccc(CN[C@H](C)c2ccc(C)cc2)o1,,1 µM,111
CC(C)(C)c1nc2c(s1)c1nc(N)ncc1c1ccc(NS(=O)(=O)c3c(F)cccc3F)c(F)c12,radiometric,1 µM,96
CCN(CC)c1ccc(C2=NNC(=O)CC2C)cc1[N+](=O)[O-] (stereo not drawn),,10 µM,93
Cc1[nH]c(/C=C2\C(=O)Nc3ccc(F)cc32)c(C)c1C(=O)N[C@H]1CCN(C(=O)N(C)C)C1,,0.1 µM,131
FC(F)c1nc2ccccc2n1-c1nc(N2CCOCC2)nc(N2CCOCC2)n1,,10 µM,83
CC(C)(C)C(=O)c1sc(NC2CCCCC2)nc1N,,10 µM,100
Cn1c(=O)n(-c2ccc(C(C)(C)C#N)cc2)c2c3cc(-c4cnc5ccccc5c4)ccc3ncc21,,10 µM,95
Cc1sc(C(=O)NC2COC2)cc1-n1cc(NC(=O)Nc2c(F)cccc2Cl)cn1,,10 µM,92.7
